High-throughput results deposited in PubChem BioAssay by several laboratories.
KCNQ1 block = blocks the human KCNQ1 potassium channel | B-score at 10 µM | CHO-K1 KCNQ1, FluxOR thallium flux fluorescence; hits give high values | P51787 | 310,000 tested, 1.3% active;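 active means compounds whose thallium flux B-score, printed positive for inhibition, exceeds three library SD while starting fluorescence stays within three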;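 further: channel opened by potassium depolarization with thallium stimulus after 20 min compound exposure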
KCC2 mod = modulates chloride dependent transport by human KCC2 | Q9H2X9 | KCC2 cells, thallium flux FluoZin-2 fluorescence | B-score of Tl+ flux slope (higher = more flux/activation; lower = inhibition) at 10 µM | 190,000 tested, 2.2% active | AID 1456;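 active means thallium flux slope and its plate-corrected score both differing from the plate sample mean at a set confidence after two filtering rounds, in either direction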;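 further: slope of fluorescence scaled to starting intensity during 10 to 20 s after thallium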
hERG rescue = compounds protecting human hERG from proarrhythmic drug block | CHO-hERG, FluxOR thallium flux, dofetilide IC70 present | activation (rescue from dofetilide block), less the hit threshold, % at 10 µM | 310,000 tested, 0.51% active;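 active means activation above the mean of controls blocked by dofetilide plus 5 SD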;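 further: thallium influx through hERG after potassium depolarization seen as dye fluorescence rise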
Target sequence (Q12809 whole entry, looked up): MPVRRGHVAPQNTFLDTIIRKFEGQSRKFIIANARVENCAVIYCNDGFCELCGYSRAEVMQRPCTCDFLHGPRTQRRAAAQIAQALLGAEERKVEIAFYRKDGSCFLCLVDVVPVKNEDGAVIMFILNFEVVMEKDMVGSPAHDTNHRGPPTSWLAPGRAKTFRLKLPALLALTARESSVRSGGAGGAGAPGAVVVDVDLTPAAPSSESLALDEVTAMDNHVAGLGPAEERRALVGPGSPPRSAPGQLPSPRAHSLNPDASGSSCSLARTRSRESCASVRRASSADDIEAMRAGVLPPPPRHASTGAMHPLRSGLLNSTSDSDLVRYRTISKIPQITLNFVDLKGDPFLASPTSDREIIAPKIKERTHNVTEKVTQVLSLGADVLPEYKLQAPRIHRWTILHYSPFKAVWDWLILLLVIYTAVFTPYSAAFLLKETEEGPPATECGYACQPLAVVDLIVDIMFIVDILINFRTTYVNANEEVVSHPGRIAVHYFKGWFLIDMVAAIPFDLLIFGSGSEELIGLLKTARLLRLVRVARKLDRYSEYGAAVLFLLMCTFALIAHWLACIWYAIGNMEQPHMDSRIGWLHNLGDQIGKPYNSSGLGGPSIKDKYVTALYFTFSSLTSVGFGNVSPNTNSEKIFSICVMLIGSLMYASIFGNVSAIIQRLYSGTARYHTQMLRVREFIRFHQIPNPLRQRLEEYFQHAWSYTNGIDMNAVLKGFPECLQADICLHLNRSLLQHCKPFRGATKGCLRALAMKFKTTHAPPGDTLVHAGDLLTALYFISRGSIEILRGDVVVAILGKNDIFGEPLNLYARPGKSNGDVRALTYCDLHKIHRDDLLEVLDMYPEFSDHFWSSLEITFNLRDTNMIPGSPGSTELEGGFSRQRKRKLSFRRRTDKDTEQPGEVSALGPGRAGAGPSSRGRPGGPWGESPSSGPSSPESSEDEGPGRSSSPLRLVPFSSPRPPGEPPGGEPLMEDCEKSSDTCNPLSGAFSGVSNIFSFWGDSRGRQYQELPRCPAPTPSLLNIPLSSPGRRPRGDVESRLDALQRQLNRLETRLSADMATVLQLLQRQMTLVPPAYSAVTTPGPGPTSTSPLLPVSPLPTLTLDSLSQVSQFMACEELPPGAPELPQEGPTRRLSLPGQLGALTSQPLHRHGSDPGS
KCNK3 inh = human KCNK3 channel inhibition, primary screen; O14649; CHO-KCNK3 thallium flux, FluxOR fluorescence; hits give low values; B-score at 10 µM; 340,000 tested, 0.84% active;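 active means B-score under library mean minus 4 SD, starting fluorescence ratio at most library mean plus 5 SD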;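 further: more negative B-score means stronger inhibition of thallium flux through KCNK3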
KCNQ1 pot = human KCNQ1 channel potentiation or activation; P51787; CHO-K1 KCNQ1, thallium flux FluxOR fluorescence; hits give high values; B-score at 10 µM; 310,000 tested, 0.35% active;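 active means fluorescence ratio B-score, a plate-corrected score, at least three library SD, with initial intensity B-score within 5 SD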
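Doses: Single concentration per compound, DMSO matched to controls | Test system: KCNQ1-transfected CHO-K1 cells | Timing: 90 min dye loading and 20 min compound exposure, both at room temperature | Measured by: Kinetic FluxOR thallium fluorescence, 10-s 1-Hz baseline, 110-s post-stimulus read | Medium: Assay buffer with matched DMSO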
KCNK9 inh = human KCNK9 channel inhibition. HEK293 KCNK9, FluxOR thallium flux fluorescence; hits give low values. B-score at 10 µM. 310,000 tested, 1.2% active. AID 488922;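 active means ratio B-score over 3 SD below the library mean, with starting fluorescence within 5 SD of its mean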;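 further: negative B-score means less thallium flux so channel inhibition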
KCNK9 inh conf = confirmation of human KCNK9 potassium channel inhibitors | HEK293 KCNK9 cells, FluxOR thallium flux fluorescence | 4,900 tested, 43% active | shares compounds with KCNK9 inh | AID 492992 | inhibition, % at 10 µM;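 active means thallium signal inhibited by more than 5 SD of the compound-free buffer control wells, on both duplicate plates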;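 further: 0% = assay buffer control wells without compound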
Kir21 sel = tests whether KCNK9 modulators also affect mouse Kir2.1. Kir2.1 cells, FluxOR thallium flux fluorescence. 4,900 tested, 4% active. shares compounds with KCNK9 inh. AID 492993. inhibition, % at 10 µM;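 active means thallium signal drop more than 5 SD beyond the mean of the no-compound control wells, seen in both duplicate plates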;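 further: signal is fluorescence rise after thallium addition divided by baseline fluorescence; plate controls were assay buffer only for no effect and full block by chlorpromazine control for full effect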
HEK293 Tl ctr = non-induced cell nonspecific activity of KCNK9 modulators | shares compounds with KCNK9 inh | non-induced KCNK9-HEK293, FluxOR thallium flux | inhibition, % at 10 µM | 4,900 tested, 40% active | AID 492997;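 active means thallium signal drop beyond 5 SD of the untreated control mean, on both duplicate plates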;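 further: plate controls were buffer only IC0 wells for no effect and SID17386958 at its maximal inhibitory level for full effect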
The depositor's hits bear a star; i = inactive; / = not tested or not shown. Shown are actives, neighbours in structure and some others; about 4.1% of the full set was active somewhere.

SMILES | KCNQ1 block | KCC2 mod | hERG rescue | KCNK3 inh | KCNQ1 pot | KCNK9 inh | KCNK9 inh conf | Kir21 sel | HEK293 Tl ctr
CCCc1nc(SCC(=O)N2CCCc3ccccc32)c2c(=O)n(C)c(=O)n(C)c2n1 | i | -1.1 | -26 | i | i | i | i | i | i
O=C(CSc1nc(O)c(C2CCCCC2)c(=O)[nH]1)Nc1ccc(F)cc1 | i | / | -8 | i | i | i | / | / | /
CCCC(=O)NC(Nc1cccc(C(F)(F)F)c1)C(Cl)(Cl)Cl (stereo not drawn) | 8* | / | -6 | i | i | -8.8* | 32%* | i | 26%*
CC(C)(C)n1nnnc1C(c1cccc(C#N)c1)N1CCC(Cc2ccccc2)CC1 (stereo not drawn) | i | -0.25 | -8 | -11* | i | -18* | 60%* | i | 34%*
CCn1nc(C)c(/C=N/NC(=O)c2ccc3c(c2)c(C)c(C)n3Cc2ccccc2)c1C | i | -0.83 | -1 | i | i | -15* | 54%* | i | 28%*
COc1ccc(CN2C(=O)[C@H]3Cc4c([nH]c5ccccc45)C(C)(C)N3C2=O)cc1 | i | / | -10 | i | i | i | i | i | i
Cc1ccc([N+](=O)[O-])cc1N=C(c1cccc(Br)c1)N1CCOCC1 | i | -1.4 | -9 | -12* | i | -20* | 57%* | i | 33%*
CCN1CCCc2cc(CN(CCN3CCOCC3)C(=O)Nc3ccc(C)c(C)c3)ccc21 | i | -0.53 | -12 | i | i | i | i | i | i
O=C(/C=C/c1ccccc1)NCCSc1ccc(Cl)cc1 | i | 0.051 | -6 | i | i | i | i | i | i
CC(=O)c1ccc(N=C2C(=O)Nc3ccccc32)cc1 | i | / | -3 | i | i | i | / | / | /
CCN(CC)c1ccc(C=Nc2ccccc2C)c(O)c1 | i | -0.093 | -9 | i | i | i | / | / | /
CCCCNC(=O)[C@H]1C[C@H]1[C@@H](O)[C@H](CO)NC(=O)[C@H](Cc1ccccc1)NC(=O)OC(C)(C)C | i | / | -4 | i | i | i | i | i | i
CCOc1ccc(NC(=O)N(Cc2ccc(C)cc2)Cc2ccccn2)cc1 | i | / | -5 | i | i | i | / | / | /
COc1ccc(Cl)cc1Nc1nc(-c2sc(NC(=O)CC(C)C)nc2C)cs1 | i | 0.071 | -7 | i | i | -13* | 41%* | i | 34%*
COc1ccc(/C=C/C(=O)NCCCc2ccccc2)cc1 | i | -2.4 | -7 | i | i | i | / | / | /
Clc1cccc(-c2nc(NCCN3CCOCC3)c3ccccc3n2)c1 | i | 0.94 | -14 | i | i | i | / | / | /
Cc1ccc(S(=O)(=O)N(C)C)cc1NC(=O)CN1CCN(Cc2ccccc2)CC1 | i | -0.48 | -8 | i | i | i | / | / | /
C=CCOn1c(=O)c(-c2ccc(OCC)cc2)[n+]([O-])c2ccccc21 | i | / | -7 | i | i | i | / | / | /
O=C(c1ccc(Br)c(S(=O)(=O)N2CCOCC2)c1)N1CCN(C/C=C/c2ccccc2)CC1 | / | / | / | i | / | / | / | / | /
CCc1ccc(OCC(=O)NNC(=O)c2cc(S(=O)(=O)N(C)C)ccc2N2CCCC2)cc1 | i | / | -10 | i | i | i | i | i | i
O=C(c1ccco1)N(CCC(c1ccccc1)c1ccco1)Cc1ccco1 (stereo not drawn) | i | -0.075 | -19 | i | i | -8.2* | 40%* | i | 36%*
Cc1ccc(-c2noc(CSc3nnc(Cc4ccccc4)n3-c3ccc(Cl)cc3)n2)cc1 | i | / | -10 | i | i | i | i | i | 31%*
CSc1ccc(CN2CCCN(C)CC2)cc1 | i | / | -5 | i | i | i | / | / | /
O=C(COc1ccc2c3c(c(=O)oc2c1)CCCC3)NCCCn1ccnc1 | i | / | -10 | i | i | i | / | / | /
O=C(Cc1ccccn1)c1ccncc1 | / | / | / | i | / | / | / | / | /
SMILES | KCNQ1 block | KCC2 mod | hERG rescue | KCNK3 inh | KCNQ1 pot | KCNK9 inh | KCNK9 inh conf | Kir21 sel | HEK293 Tl ctr
O=C(Nc1cccc(S(=O)(=O)NC2=NCCC2)c1)c1cc(Cl)ccc1[N+](=O)[O-] | i | / | -15 | i | i | i | / | / | /
CCOc1cc(/C=C2\C(=N)N3N=C(S(C)(=O)=O)SC3=NC2=O)ccc1OCCOc1cccc(OC)c1 | i | / | -17 | i | i | i | / | / | /
COC(=O)c1cc(=O)n(CCc2ccccc2F)c(=Nc2ccc(F)c(Cl)c2)s1 | i | 0.63 | -3 | i | i | -14* | 44%* | i | 36%*
O=C(CN1CCN(S(=O)(=O)c2ccc(F)cc2)CC1)Nc1ccc(Cl)cn1 | i | / | -7 | i | i | i | / | / | /
CCOC(=O)C(C(C)=O)c1c(Br)c(O)c(O)c2c(C(=O)c3ccc(C)cc3)coc12 (stereo not drawn) | 9* | -2.3 | -9 | i | i | -15* | 70%* | i | 46%*
O=C(COC(=O)COc1ccccc1[N+](=O)[O-])NCc1ccc2c(c1)OCO2 | / | / | / | i | / | / | / | / | /
Cc1ccccc1-c1nc2cc(NC(=O)C3CC3)ccc2o1 | i | / | -7 | i | i | -8.7* | i | i | i
CN(CC(=O)Nc1ccc(F)cc1)C(=O)C1CCN(C(=O)Nc2ccccc2)CC1 | / | / | / | i | / | / | / | / | /
O=C1C(Cl)=C(N2CCN(Cc3ccccc3)CC2)C(=O)N1Cc1ccccc1 | i | / | -3 | i | i | i | i | i | i
Cc1ccccc1Nc1ncnc2c1cnn2-c1ccccc1 | i | 0.011 | -11 | i | i | -9.5* | i | i | i
Cc1ccc2c(c1)C(c1ccccc1)N(C(=O)c1c(F)cccc1Cl)CC(=O)N2 (stereo not drawn) | i | / | -7 | i | i | i | / | / | /
Cc1cccc(C(=O)N2CCCC(Nc3ccc(C)c(C)c3)C2)n1 (stereo not drawn) | i | / | -6 | i | i | i | i | i | i
O=Nc1[nH]c(=O)c(/C=C(\O)c2ccccc2)nc1NO | i | / | -11 | i | i | i | / | / | /
COc1ccc2c(c1)c(CC(=O)OC(C)C(=O)N(C)C)c(C)n2C(=O)c1ccc(Cl)cc1 (stereo not drawn) | i | / | -12 | i | i | i | i | i | i
Cc1ccc(NS(=O)(=O)c2cccc(C(=O)N/N=C/c3c(C)nn(-c4ccccc4)c3N3CCCC3)c2)c(C)c1 | i | -0.0062 | -4 | i | i | i | / | / | /
